Assay results pooled from the literature.
Each line is one published result; the experiments were not run side by side.
Target: Mitogen-activated protein kinase 10 (MAPK10, Homo sapiens, UniProt P53779)

| SMILES | test | setting | endpoint | value |
| --- | --- | --- | --- | --- |
| N#CC1(c2ccccn2)CCN(Cc2cc(C(=O)O)c(=O)n3ccccc23)CC1 | cell-free assay, competition with immobilised ligand | 1 µM | remaining binding | 82% |
| NC(=O)c1nc(Nc2ccccc2)sc1NC(=O)C1CCCCC1 | cell-free assay, competition with immobilised ligand | 10 µM | remaining binding | 5.4% |
| COc1ncccc1-c1cnn2ccc(N3CCN(C(=O)OC(C)C)CC3)nc12 | binding, competition with immobilised ligand | 1 µM | remaining binding | 100% |
| CC(C)(C)c1cc(C=C(C#N)C#N)cc(Br)c1O | enzyme activity, inhibitor | 0.5 µM | remaining activity | 92.5% |
| Cc1nn(C)cc1-c1nc2c(N3CCN(Cc4ccc(Cl)cc4)CC3)c(Cl)cnc2[nH]1 | binding, competition with immobilised ligand | 1 µM | remaining binding | 100% |
| Cn1cc(-c2cc(F)cc(N3CCn4c(cc5c4CCCC5)C3=O)c2CO)cc(Nc2ccc(N3CCN(C4COC4)CC3)cn2)c1=O | enzyme activity, inhibitor | 0.1 µM | inhibition | 5% |
| COc1cc(Nc2ncc(F)c(Nc3ccc4c(n3)NC(=O)C(C)(C)O4)n2)cc(OC)c1OC | binding, competition with immobilised ligand | 10 µM | inhibition | 100% |
| Cn1cncc1[C@](O)(COc1ccc(C#N)cc1-c1ccc(OC(F)(F)F)cc1)c1ccc(C#N)cc1 | cell-free assay, competition with immobilised ligand | 1 µM | remaining binding | 70% |
| Nc1ncc(-c2nc(N3CCOCC3)nc(N3CCOCC3)n2)c(C(F)F)n1 | binding, competition with immobilised ligand | 10 µM | remaining binding | 90% |
| O=c1[nH]c2ccccc2n1C1CCN(Cc2ccc(-c3[nH]c4cc5ncnc5cc4nc3-c3ccccc3)cc2)CC1 | cell-free assay | 0.5 µM | remaining signal | 96% |
